Compounds with a hit are over-represented: about 3.5% of the library has one in this group of screens.
RGS4 act – RGS4 potentiation or activation; HEK293 M3R/inducible RGS4, carbachol calcium flux Fluo4; hits give low values; B-score at 10 µM; 310,000 tested, 0.92% active;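 active means B-score of the integrated calcium signal more than 4 SD below the library mean, with starting fluorescence not abnormally high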;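 further: negative B-score means reduced calcium response which marks RGS4 activation or potentiation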
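Assay system: HEK293 FlpIn-TREx cells, stable M3R, doxycycline-inducible RGS4 / Probe or stimulus: carbachol, ECmax concentration / Times: overnight RGS4 induction, 30 min dye load 37 °C, 20 min compound RT / Signal: kinetic calcium fluorescence imaging with Fluo4-AM dye, 2 µM / Measure: Agonist-evoked peak-minus-minimum fluorescence over baseline, integrated ratio, B score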
RGS4 inh – inhibitors of human RGS4; P49798; HEK293 M3R/RGS4 inducible, Fluo-4 calcium flux; hits give high values; triggered by carbachol at its EC20; B-score at 10 µM; 310,000 tested, 0.45% active;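 active means B-score, a plate-corrected calcium signal, over three deviations above library mean, with baseline fluorescence within five deviations of library mean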;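 further: RGS4 expression induced by doxycycline in cells with stable M3 receptor; B-score is computed from the integrated fluorescence ratio over baseline after carbachol; higher B-score means a larger calcium signal and so more RGS4 inhibition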
Target sequence (P49798 whole entry, looked up): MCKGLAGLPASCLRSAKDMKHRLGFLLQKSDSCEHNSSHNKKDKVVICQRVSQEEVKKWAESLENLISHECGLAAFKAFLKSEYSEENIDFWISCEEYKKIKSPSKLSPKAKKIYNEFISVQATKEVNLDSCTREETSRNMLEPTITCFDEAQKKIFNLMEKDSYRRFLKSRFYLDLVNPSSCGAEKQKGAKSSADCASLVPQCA
MrgX1 agonist – activates human MrgX1 receptor signaling. Q96LB2. MrgX1-HEK293 cells, Fluo-4 calcium fluorescence, agonist mode; hits give high values. B-score at 10 µM. 310,000 tested, 0.44% active;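 active means calcium response B-score plate-corrected fluorescence ratio at least 3 library SD, with starting fluorescence B-score inside 5 SD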
Target sequence (Q96LB2 whole entry, looked up): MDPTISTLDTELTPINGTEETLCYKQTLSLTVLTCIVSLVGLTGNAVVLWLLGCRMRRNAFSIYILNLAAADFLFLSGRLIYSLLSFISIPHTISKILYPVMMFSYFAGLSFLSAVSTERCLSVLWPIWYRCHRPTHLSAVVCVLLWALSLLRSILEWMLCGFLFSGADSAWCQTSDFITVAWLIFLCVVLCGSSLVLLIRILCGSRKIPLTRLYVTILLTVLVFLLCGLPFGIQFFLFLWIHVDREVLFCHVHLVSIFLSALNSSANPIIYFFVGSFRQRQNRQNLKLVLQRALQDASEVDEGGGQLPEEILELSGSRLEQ
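Test system: HEK293 cells stably expressing human MrgX1 receptor; amount: 15,000 cells per well; doses: compound delivered in addition one of three; times: overnight plating before 1 h dye loading; detection: Fluo-4 NW calcium-flux fluorescence, kinetic read; read-out basis: B-scored fluorescence response ratio; controls: positive and negative controls per plate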
MrgX1 PAM – allosterically activates human MrgX1 receptor signaling. MrgX1-HEK293, Fluo-4 calcium flux, FDSS; hits give high values. B-score at 10 µM. 310,000 tested, 0.63% active. AID 588675;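 active means plate-corrected calcium response at least 3 library SD above typical, normal starting fluorescence, not activating the receptor alone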;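 further: compound read alongside a low EC10 to EC30 dose of BAM8-22 agonist; peak minus trough fluorescence over baseline measured at the second addition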
MrgX1 antag – antagonists of human MrgX1 receptor; MRGX1-HEK293 calcium flux, Fluo-4, BAM8-22 antagonism; hits give low values; B-score at 10 µM; 310,000 tested, 1.3% active;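 active means calcium-response B-score plate-corrected more than 3 library SD below zero, starting fluorescence within 5 deviations, no agonist response on first addition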;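 further: peak minus trough fluorescence over baseline after final BAM8-22 challenge near maximal dose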
MrgX1 antag conf – confirmation of human MrgX1 receptor antagonists. shares compounds with MrgX1 antag. MrgX1-HEK293, BAM8-22 calcium flux, Fluo-4; hits give low values. remaining BAM8-22 calcium response % of control (hits give low values), % at 10 µM. 2,300 tested, 19% active. AID 602420;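 active means remaining agonist calcium response no higher than 100% minus 3 SD of agonist-only control wells, with starting fluorescence near control levels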;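 further: agonist BAM8-22 given at a near maximal EC90 to ECmax level; peak minus minimum fluorescence divided by baseline after agonist addition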
HEK293 Ca flux – counter-screen for MrgX1 antagonists: effect in parental HEK293 cells. fluorescence ratio F(max-min)/F0 at 10 µM. 4,000 tested, 2% active. Fluo-4 calcium fluorescence, FDSS. shares compounds with MrgX1 antag;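 active means duplicate-averaged calcium fluorescence ratio at least three times the standard deviation of buffer wells, a nonspecific response in parental cells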
HEK293 Ca counter – MrgX1 allosteric activator counter-screen hit in parental HEK293 cells; 4,000 tested, 0.4% active; parental HEK293 calcium flux, Fluo-4 fluorescence ratio; hits give high values; shares compounds with MrgX1 antag; fluorescence ratio F(max-min)/F0 at 10 µM;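 active means calcium fluorescence ratio, averaged over duplicates, at least 3 SD of the buffer-well ratio, meaning a nonspecific response in receptor-free cells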;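 further: untransfected parental HEK293 lacking MrgX1 used as counterscreen for MrgX1 allosteric activators; fluorescence change taken during the second addition on a kinetic imager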
HEK293 Ca cntr2 – MrgX1 activator counter-screen hit in parental HEK293 cells | shares compounds with MrgX1 antag | Fluo-4 calcium fluorescence (FDSS); hits give high values | fluorescence ratio F(max-min)/F0 at 10 µM | 4,000 tested, 8.7% active;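 active means calcium fluorescence ratio at least three times the spread of buffer wells, meaning a non-specific response in parental cells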
* = called active by the depositor; i = inactive; · = no result given.

SMILES | RGS4 act | RGS4 inh | MrgX1 agonist | MrgX1 PAM | MrgX1 antag | MrgX1 antag conf | HEK293 Ca flux | HEK293 Ca counter | HEK293 Ca cntr2
CCOC(=O)Cc1csc(NC(=O)c2sc3nc4cc(C)ccc4cc3c2N)n1 | i | i | i | i | -6.4* | i | i | i | i
O=C(NCCC1CCCCN1S(=O)(=O)c1ccc(F)cc1)C(=O)NCC1CCCO1 (stereo not drawn) | i | i | i | i | -5.99* | i | i | i | i
COc1ccccc1C(=O)N1C(CC(=O)Nc2cc(Cl)ccc2C)C(=O)NC2CCCCC21 (stereo not drawn) | i | i | i | i | -4.69* | i | i | i | i
CCNc1nc(OCCNC(C)=O)nc(N(C)C)n1 | i | i | i | i | -4.81* | i | i | i | i
O=[N+]([O-])c1cc(C(F)(F)F)ccc1NCCNC(=S)Nc1ccc(Cl)cc1 | -7.12* | i | i | i | -10.8* | 71.8%* | i | i | i
CN=Cc1cc(-c2ccccc2)sc1O | i | i | i | i | -6.16* | i | i | i | i
CSc1nnc(-c2cc(Br)ccc2N=Cc2c(C)[nH]n(-c3ccccc3)c2=O)c(=O)[nH]1 | i | i | i | i | i | · | · | · | ·
COc1ccc(NS(=O)(=O)c2c(C)cc(C)cc2C)cc1 | i | i | i | i | i | · | · | · | ·
O=C(O)c1ccc2ncsc2c1 | i | i | i | i | -5.64* | 67.8%* | i | i | i
CCOC(=O)C1CCN(C(=O)C2CCN(c3nnc(-n4cccc4)s3)CC2)CC1 | i | i | i | i | i | · | · | · | ·
COc1ccccc1N1CCN(C(=O)c2cc(-c3cccc(Cl)c3)on2)CC1 | i | i | i | i | i | · | · | · | ·
Nc1nc2n(n1)C(c1ccco1)CC(c1ccc(Cl)cc1)N2 (stereo not drawn) | i | i | i | i | -6.33* | i | i | i | i
C=CCn1c(C)nnc1SCC(=O)Nc1oc(C)c2c(C)n[nH]c(=O)c12 | i | i | i | i | -5.26* | i | i | i | i
Cc1ccc(CN=C(N)Nc2nc(C)cc(C)n2)cc1 | i | i | i | i | i | · | · | · | ·
CCC(CO)n1c(=S)[nH]c2cc(OC)c(OC)cc2c1=O (stereo not drawn) | i | i | i | i | -4.61* | i | i | i | i
Cc1c(CCC(=O)NCCCCCC(=O)O)c(=O)oc2c(C)c3oc4c(c3cc12)CCCC4 | i | i | i | i | i | · | · | · | ·
Oc1ccc(C=Nc2ccc(N3CCOCC3)cc2)c(O)c1 | i | i | i | i | i | · | · | · | ·
Cc1cc(C)n2c(SCC(=O)Nc3ccc(F)cc3F)nnc2n1 | i | i | i | i | i | · | · | · | ·
CCc1cc(=O)[nH]c(SCc2ccc(C)cc2)n1 | i | i | i | i | -4.69* | i | i | i | i
N#Cc1c(C(F)(F)F)cc(-c2ccco2)nc1SCc1ccccn1 | i | i | i | i | -4.65* | i | i | i | i
Cc1coc2c(C)c3oc(=O)c(CCC(=O)NCCC(=O)O)c(C)c3cc12 | i | i | i | i | i | · | · | · | ·
Cc1ccc(NC(=O)CCNS(=O)(=O)c2cc(Br)cnc2N)c(Cl)c1 | i | i | i | i | -5.51* | i | i | i | i
CSCC[C@H](NC(=O)[C@@H]1Cc2ccccc2CN1)C(=O)NC(C)c1ccccc1 (stereo partly drawn) | i | i | i | i | i | · | · | · | ·
O=C(O)COc1ccccc1C(Nc1cccnc1)c1cc(Cl)c2cccnc2c1O (stereo not drawn) | i | i | · | · | · | · | · | · | ·
C=CC[N+](C)(C)C/C(Cl)=C(\Cl)c1ccccc1 | i | i | i | i | i | · | · | · | ·
SMILES | RGS4 act | RGS4 inh | MrgX1 agonist | MrgX1 PAM | MrgX1 antag | MrgX1 antag conf | HEK293 Ca flux | HEK293 Ca counter | HEK293 Ca cntr2
Cc1ccc(C(c2nnnn2Cc2cccs2)N2CCN(C(=O)c3ccco3)CC2)cc1 (stereo not drawn) | i | i | i | i | i | · | · | · | ·
COC(=O)c1cc(S(=O)(=O)NCC2CCN(CCc3cccs3)CC2)cn1C | i | i | i | i | i | · | · | · | ·
CC(C)COC(=O)N1CC(O)CC1C(=O)O (stereo not drawn) | i | i | i | i | i | · | · | · | ·
CSCC[C@H](NS(=O)(=O)c1ccc(C(C)=O)cc1)c1nnc2ccccn12 | i | i | i | i | i | · | · | · | ·
Nc1ncnc2c1ncn2CCN1CCCCC1 | i | i | i | i | -5.72* | i | i | i | i
O=C(c1ccco1)N1CCN(C(=S)NCc2ccc(F)cc2)CC1 | i | i | i | i | i | · | · | · | ·
O=C(O)c1nn2c(C(F)(F)F)cc(-c3cccs3)nc2c1Cl | i | i | i | i | i | · | · | · | ·
O=C(NCCc1ccco1)C(=O)NCC1CCCN1S(=O)(=O)c1ccccc1 (stereo not drawn) | -7.27* | i | i | i | -5.09* | i | i | i | i
CCOC(=O)C1CCN(C(=O)Cn2c(=O)oc3cc(S(=O)(=O)N4CCCC4)ccc32)CC1 | i | i | i | i | -5.08* | i | i | i | i
Cc1ccc(N(CC(=O)N2CCN(C3CCCCC3)CC2)S(=O)(=O)c2cccnc2)cc1 | · | · | i | i | -8.76* | i | i | i | i
CC(=O)c1cccc(NC(=O)C2CC(=O)N(CCc3ccccc3)C2)c1 (stereo not drawn) | i | i | i | i | -5.19* | i | i | i | i
COc1ccc2nc(NC(=O)c3ccccc3O)sc2c1 | i | i | i | i | i | · | · | · | ·
Cc1nc2ccc(NC(=O)Cc3ccc4c(c3)OCCO4)cc2s1 | i | i | i | i | -6.8* | i | i | i | i

Source: PubChem BioAssay
